Screens (PubChem)
An excerpt weighted towards active compounds, which were near 6.7% of everything screened.
PREPL inhibitor: inhibits the human prolyl oligopeptidase-like enzyme; hit rate 0.68% among 320,000; inhibition, % at 5.96 µM; Q4J6C6; recombinant PREPL, fluorescence polarization activity-based probe; AID 2751; in the data active = inhibition above about 43%
Target sequence (Q4J6C6 whole entry, looked up): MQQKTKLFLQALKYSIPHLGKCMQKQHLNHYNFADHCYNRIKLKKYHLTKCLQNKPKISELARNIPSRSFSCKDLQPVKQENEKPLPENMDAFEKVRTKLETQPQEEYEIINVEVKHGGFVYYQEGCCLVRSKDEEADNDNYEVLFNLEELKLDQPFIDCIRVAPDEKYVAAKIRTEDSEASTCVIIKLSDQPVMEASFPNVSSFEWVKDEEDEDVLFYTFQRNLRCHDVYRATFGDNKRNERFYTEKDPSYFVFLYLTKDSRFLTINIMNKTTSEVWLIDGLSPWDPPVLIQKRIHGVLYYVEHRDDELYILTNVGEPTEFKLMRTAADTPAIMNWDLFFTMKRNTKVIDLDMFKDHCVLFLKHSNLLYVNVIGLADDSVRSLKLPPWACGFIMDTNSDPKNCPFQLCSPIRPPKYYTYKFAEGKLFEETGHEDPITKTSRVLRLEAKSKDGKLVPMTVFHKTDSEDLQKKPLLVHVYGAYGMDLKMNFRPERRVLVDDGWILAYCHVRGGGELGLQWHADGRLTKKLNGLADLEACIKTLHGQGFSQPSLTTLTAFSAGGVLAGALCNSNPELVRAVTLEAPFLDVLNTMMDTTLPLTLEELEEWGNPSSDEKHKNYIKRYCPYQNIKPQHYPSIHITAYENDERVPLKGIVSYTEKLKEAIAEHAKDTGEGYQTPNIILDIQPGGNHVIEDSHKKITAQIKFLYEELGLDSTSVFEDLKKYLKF
Beta cell apopt: blocks beta cell apoptosis. INS-1E cytokine-induced death, ATP luminescence, 48 h; percent of positive-control rescue, neutral wells zero. protection from apoptosis, % (concentration not given with the values). hit rate 0.8% among 300,000. AID 435005;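 active = Every replicate reaches about 75%, or at least half do and their mean reaches it too, limit read from the data; inconclusive = At least half of replicates reach the limit but their mean does not; inactive = Under half of replicates reach the limit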;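 note: higher means more ATP so stronger rescue from cytokine killing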
CHOP inhibitor: CHOP inhibition in unfolded protein response; CHO-K1 CHOP-promoter luciferase, tunicamycin-induced, 15-18 h; inhibition, % at 10 µM; hit rate 3.8% among 220,000; AID 2732;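 active = compounds that reduced the stress-induced luciferase reporter signal by more than about 70% of percent inhibition, limit read from the data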
T cruzi repl: blocks replication of Trypanosoma cruzi; T. cruzi beta-gal in NIH3T3, luminescence, 90 h; inhibition, % (test concentration not listed); hit rate 1.4% among 300,000; AID 1885;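 active = mean inhibition across valid replicates above about 55%, limit read from the data; inconclusive = mean below that limit but half or more replicates reach it; inactive = mean below it, under half of replicates reach it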;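 note: signal also drops with host cell toxicity which is not excluded here; higher percent means less beta-gal luminescence so fewer parasites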
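assay system = mouse NIH/3T3 fibroblasts infected with β-gal-expressing T. cruzi Tulahuen C4 | input = 5,000 NIH/3T3 host cells per well | buffer or medium = DMEM plus 2% FBS | timing = 3 h host attachment, then at least 90 h co-culture | measured by = GalScreen luminescence, 60 min | evaluation = luminescence reflecting intracellular parasite burden, expressed as percent inhibition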
GRIN3A LBD mod: modulators (binders) of human NR3A ligand-binding domain | AID 1259313 | NR3A LBD differential scanning fluorimetry, Tm shift; 0% = protein alone, 100% = glycine-bound protein | Tm shift relative to glycine control, % at 25 µM | hit rate 2.5% among 340,000;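 active = melting temperature shift of at least 10% of the positive control shift, at one fixed dose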
CSC inhib: cancer stem cell inhibition. cancer stem cell-like cells viability, luminescence. inhibition, % at 7.5 µM. AID 2717. hit rate 1.1% among 300,000; in the data active = inhibition above about 75%; inconclusive = no clear call, values can overlap the other calls; tested in HMLE shEcad cells
Each line names hits and unclear results; the compound was inactive in the other large screens; ! = repeats disagree.

O=C(c1cc([N+](=O)[O-])ccc1Cl)N1CCN(c2ccc(F)cc2)CC1	PREPL inhibitor 45.0
CCCC(=O)c1ccc(N2CCN(C(=O)c3ccc(Br)cc3)CC2)c(F)c1	CHOP inhibitor 73.2
COc1ccc(-c2nc3ccccc3[nH]2)cc1	none (no result: Beta cell apopt, CHOP inhibitor, CSC inhib)
CCCCCCOC(=O)C[N+](C)(C)CCOC1CC2CCC1(C)C2(C)C (centres undefined)	Beta cell apopt 123, T cruzi repl 72
COc1ccc(-c2cn3c(C)c(C(=O)Nc4ccncc4)sc3n2)cc1	none
COc1cc2oc(=O)cc(-c3cccc(-c4ccc(C(F)(F)F)cc4)c3)c2c(OC)c1OC	GRIN3A LBD mod 16.8 (no result: PREPL inhibitor, Beta cell apopt, CHOP inhibitor, T cruzi repl, CSC inhib)
COCCn1nnnc1C(CC(C)C)N1CCN(c2nc3ccccc3s2)CC1 (centres undefined)	none
COc1ccc(NC(=O)COC(=O)CNC(=O)C2CCCCC2)cc1OC	none (no result: CHOP inhibitor, T cruzi repl)
Cn1nc(-c2ccc(Cl)cc2)cc1NC(=O)Nc1ccccc1	GRIN3A LBD mod 25.6
Cc1ccc(S(=O)(=O)Cc2cc(F)c([N+](=O)[O-])cc2[N+](=O)[O-])cc1	CSC inhib 102.2 (no result: Beta cell apopt, CHOP inhibitor)
CC[C@@H](C)[C@@H]1CN([C@@H](C)CN2CCC[C@H]2CN2C(N)=NC[C@H]2CC(C)C)C(=N)N1CCCC1CCCC1	none (no result: Beta cell apopt, CHOP inhibitor, T cruzi repl, CSC inhib)
CCN1C(=O)C(F)(CC)C(=O)c2ccccc21 (centres undefined)	GRIN3A LBD mod 13.1
COc1ccc(/C=N/NC(=O)c2cccc([N+](=O)[O-])c2)cc1O	none
O=[N+]([O-])c1ccc(C2CCCC/C2=N\OCc2cccc(F)c2)c([N+](=O)[O-])c1 (centres undefined)	T cruzi repl 62
O=S(=O)(NCC1CCCN(Cc2ccccc2O)C1)c1cccc2cccnc12 (centres undefined)	none (no result: CHOP inhibitor)
CC(C)(Sc1cc(C(C)(C)C)c(O)c(C(C)(C)C)c1)Sc1cc(C(C)(C)C)c(O)c(C(C)(C)C)c1	none
CCC(/C=C1\Sc2ccc(OC)cc2N1CC)=C\c1sc2ccc(OC)cc2[n+]1CCCS(=O)(=O)[O-]	Beta cell apopt 102.6
COc1ccc(-c2n[nH]c(C(F)(F)F)c2-c2cc3ccccc3o2)c(O)c1	CHOP inhibitor 105.3, GRIN3A LBD mod 15.3, CSC inhib 102.4
Cn1cccc1/C=C1\SC(=S)N(NC(=O)c2cccc(Cl)c2)C1=O	GRIN3A LBD mod 13.0 (no result: T cruzi repl)
O=c1c2ccccc2nc(/C=C/c2ccc(O)cc2)n1CCc1ccccc1	CHOP inhibitor 74, GRIN3A LBD mod 20
CCC(=O)c1ccc(N2CCN(C(=O)c3ccc(Br)cc3)CC2)c(F)c1	CHOP inhibitor 84.6
COc1cccc(NC(=O)Nc2nc(SC)ns2)c1	GRIN3A LBD mod 11.9 (no result: Beta cell apopt, CHOP inhibitor)
O=C(Nc1ccc(Cl)c(Cl)c1)Nc1nnc(CSc2ccccc2)s1	Beta cell apopt 99.6, CHOP inhibitor 77.0
Cc1cc([N+](=O)[O-])nn1Cc1ccc(C(=O)N/N=C/c2ccc(O)cc2O)cc1	Beta cell apopt 98, CSC inhib 117
Cc1ccc(S(=O)(=O)NCc2ccco2)cc1C	none
O/N=C(\c1ccccc1)c1nccc2ccccc12	none (no result: CHOP inhibitor)
Cc1cc(Cl)ccc1OC(C)C(=O)Nc1ccc(C(=O)Nc2ccccc2C(=O)O)cc1 (centres undefined)	GRIN3A LBD mod 14.6 (no result: CHOP inhibitor)
CCOc1ccc(NC(=O)NCCCn2c(C)nc3cc(C)c(C)cc32)cc1	none
Cc1ccc(-n2[nH]c(C)c(/C=N/c3ccccn3)c2=O)cc1	none
CCOC(=O)Cc1csc(NC(=O)CSc2nnnn2-c2ccc(C)cc2C)n1	none
CCN1CCc2c(sc(NC(=O)c3cc4ccccc4cc3OC)c2C(N)=O)C1	T cruzi repl 58.4 (no result: CHOP inhibitor)
Cc1nccn1C(c1ccccc1)c1ccccc1	none (no result: CHOP inhibitor)
O=C1Nc2ccccc2C12OCC(COc1ccc(Cl)cc1)O2 (centres undefined)	CHOP inhibitor 79.8
Brc1ccccc1OCCCCCN1CCCC1	T cruzi repl 56.7 (no result: GRIN3A LBD mod)
O=[N+]([O-])c1ccc(N2CCN(S(=O)(=O)c3ccc(Cl)c(Cl)c3)CC2)cc1NCCN1CCOCC1	T cruzi repl 56
Cc1cc(C)n(-c2nc3ccccc3c(=O)n2OCC#N)n1	Beta cell apopt 84.1, T cruzi repl 59.1 (no result: PREPL inhibitor, CHOP inhibitor)
CCCCn1nc(C(=O)NCC(c2cccs2)N2CCOCC2)c2ccccc2c1=O (centres undefined)	none (no result: CHOP inhibitor, T cruzi repl)
CCC1CSC(Nc2ccc(C(=O)/C=C/c3ccc(Oc4ccccc4)cc3)cc2)=N1 (centres undefined)	none
COc1ccc(OC)c(CCNC(=O)c2ccc3c(=O)[nH]c4c(C(=O)NC(C)C)sc(=S)n4c3c2)c1	none (no result: CHOP inhibitor)
NC(=O)c1ncn([C@@H]2O[C@H](CNCc3cnc(N4CCOCC4)nc3)[C@@H](O)[C@H]2O)n1	GRIN3A LBD mod 13 (no result: PREPL inhibitor, Beta cell apopt, CHOP inhibitor, T cruzi repl, CSC inhib)
O=C(Nc1cccc(C(F)(F)F)c1)c1cc2ncc(Br)cn2n1	CHOP inhibitor 79
C=CCc1c(C)nc(-c2ccccc2)nc1N/N=C/c1ccncc1	T cruzi repl 55
O=Nc1c(O)n(Cc2ccc(Cl)cc2Cl)c2ccccc12	CHOP inhibitor 87.1, CSC inhib 112.6
C[C@@H]1COC(=O)[C@@H](NC(=O)OCC2c3ccccc3-c3ccccc32)C/C=C\C[C@@H](CC(=O)N(CCO)Cc2ccccc2)C(=O)N1	none (no result: CHOP inhibitor, T cruzi repl, CSC inhib)
Cc1ccc(NCC(=O)N/N=C/c2c[nH]c3ccccc23)cc1	GRIN3A LBD mod 24
CCOc1cc(/C=C2\C(=O)N(Cc3ccc(C)cc3)C(C)=C2C(=O)OC)ccc1O	none
CSc1ccc(/C=N/NC(=O)CNc2cccc3ccccc23)cc1	CHOP inhibitor 94, GRIN3A LBD mod 19
O=C(/C=C/c1cccs1)Nc1cccc(NC(=O)/C=C/c2cccs2)n1	GRIN3A LBD mod 24
CC(=O)Nc1ccc(S(=O)(=O)N(C)Cc2cnn(C)c2)cc1	none (no result: CHOP inhibitor)
Cc1nn(-c2ccccc2)c(N)c1N=Nc1cccnc1	none
COc1ccc(NC(=S)NCCc2c[nH]c3ccccc23)cc1	GRIN3A LBD mod 26.1
O=[N+]([O-])c1cc(S(=O)(=O)Nc2cccc(C(F)(F)F)c2)ccc1-n1nnc2ccccc21	GRIN3A LBD mod 18.9
CS(=O)(=O)N(CC(=O)Nc1ccccc1Sc1ccccc1)c1cccc(Br)c1	CHOP inhibitor 77.1
NS(=O)(=O)c1cccc(NC(=O)CSc2n[nH]c(-c3ccccc3Br)n2)c1	none (no result: PREPL inhibitor, Beta cell apopt, CHOP inhibitor, T cruzi repl, CSC inhib)
O=C(COC(=O)c1ccccc1Nc1ccccc1)Nc1ccccc1	CHOP inhibitor 78
CN1CCN(Cc2nc3ccccc3c(=O)n2Cc2nc(-c3cccc([N+](=O)[O-])c3)cs2)CC1	none (no result: PREPL inhibitor, Beta cell apopt, T cruzi repl, CSC inhib)
CCC(C)(C)n1nnnc1C(c1cc2ccc(OC)cc2[nH]c1=O)N1CCc2ccccc2C1 (centres undefined)	T cruzi repl 55
Cn1c(=O)c2c(nc(C(O)c3ccccc3)n2C)n(C)c1=O (centres undefined)	none (no result: PREPL inhibitor, Beta cell apopt, CHOP inhibitor, T cruzi repl, CSC inhib)
Oc1ccc(C=NNC(=S)Nc2cccnc2)nc1	GRIN3A LBD mod 11.0 (no result: PREPL inhibitor, Beta cell apopt, CHOP inhibitor, T cruzi repl, CSC inhib)
CCOC(=O)C(C(=O)OCC)C(Nc1ccc(Br)cc1)c1ccccc1 (centres undefined)	CSC inhib 75.3
COc1cc2c(cc1NC(=S)Nc1ccccc1C)oc1ccccc12	none
CC[C@@]1(O)C(=O)OCc2c1cc1n(c2=O)Cc2cc3c(CN(C)C)c(O)ccc3nc2-1	CSC inhib 104 (no result: CHOP inhibitor)
Cc1ccccc1C(=O)NNC(=O)CSc1nc(-c2ccccc2)cc(=O)[nH]1	none
C#CCOCCOCCOCCNc1nc(N2CCN(C(=O)[C@H]([C@@H](C)CC)n3cc([C@@H](N)CC(C)C)nn3)CC2)nc(N2CCN(C(=O)[C@H](Cc3cc4ccccc4[nH]3)n3cc([C@@H](N)CC(C)C)nn3)CC2)n1	none (no result: PREPL inhibitor, Beta cell apopt, GRIN3A LBD mod, CSC inhib)
COC(=O)Cc1c(C)c2ccc(OCC(=O)N(C)C3CCS(=O)(=O)C3)cc2oc1=O (centres undefined)	none (no result: CHOP inhibitor)
